Assay results published in ChEMBL document CHEMBL1156878, “New benzoxanthone derivatives as topoisomerase inhibitors and DNA cross-linkers” (Bioorg Med Chem, 2010).
Structures can show the parent of a compound that is named as a salt. Activity calls are given as the source filed them. No cut-off for these calls is given here.

Tests used:
DU-145 = assay: Cytotoxicity against human DU145 cells after 48 hrs by MTT assay; assay type: functional, cell-based; conditions: DU-145, 48 h
Method in brief: (§1)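 Cells seeded at 2–4 × 10⁴ per well and held overnight at 37 °C, 5% CO₂, in medium with 10% FBS. On day 2 the medium was replaced with medium holding graded compound concentrations. Absorbance was read at 450 nm and fitted to a four-parameter logistic equation for IC₅₀. Mean ± SD of three experiments, each in triplicate.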

MDA-MB-231 = assay: Cytotoxicity against human MDA-MB-231 cells after 48 hrs by MTT assay; assay type: functional, cell-based; conditions: MDA-MB-231, 48 h
Method in brief: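 Cells seeded at 2–4 × 10⁴ per well and grown overnight in medium with 10% FBS at 37 °C, 5% CO₂. Medium was then replaced with medium holding graded compound concentrations. Absorbance was read at 450 nm and IC50 fitted to a four-parameter logistic equation. Mean of three experiments run in triplicate.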

HT-29 = assay: Cytotoxicity against human HT-29 cells after 48 hrs […]; assay type: functional, cell-based; conditions: HT-29, 48 h
HL-60 = assay: Cytotoxicity against human HL60 cells after 48 hrs by MTT assay; assay type: functional, cell-based; conditions: HL-60, 48 h; method in brief: as §1
HeLa = assay: Cytotoxicity against human HeLa cells after 48 hrs by MTT assay; assay type: functional, cell-based; method in brief: as §1
[1] = molecular target: DNA topoisomerase 2-alpha (Homo sapiens) (UniProt P11388); assay: Inhibition of human recombinant DNA topoisomerase 2alpha -mediated pBR322 DNA relaxation at 100 uM by gel electrophoresis
Method in brief: (§2)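 Relaxation of 200 ng supercoiled pBR322 by 1 unit human topo IIα, with or without compound, at 30 °C for 30 min. Buffer: 10 mM Tris-HCl pH 7.9, 50 mM NaCl, 50 mM KCl, 5 mM MgCl₂, 1 mM EDTA, 1 mM ATP, 15 µg/mL BSA. Stopped with EDTA and run on 1% agarose gel in TAE at 25 V for 4 h. Band analysis gave inhibition ratio.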

[2] = molecular target: T1, DNA topoisomerase 1 (Homo sapiens) (UniProt P11387); assay: Inhibition of human recombinant topoisomerase 1-mediated pBR322 DNA relaxation at 20 uM by gel electrophoresis
T1 sequence (whole entry): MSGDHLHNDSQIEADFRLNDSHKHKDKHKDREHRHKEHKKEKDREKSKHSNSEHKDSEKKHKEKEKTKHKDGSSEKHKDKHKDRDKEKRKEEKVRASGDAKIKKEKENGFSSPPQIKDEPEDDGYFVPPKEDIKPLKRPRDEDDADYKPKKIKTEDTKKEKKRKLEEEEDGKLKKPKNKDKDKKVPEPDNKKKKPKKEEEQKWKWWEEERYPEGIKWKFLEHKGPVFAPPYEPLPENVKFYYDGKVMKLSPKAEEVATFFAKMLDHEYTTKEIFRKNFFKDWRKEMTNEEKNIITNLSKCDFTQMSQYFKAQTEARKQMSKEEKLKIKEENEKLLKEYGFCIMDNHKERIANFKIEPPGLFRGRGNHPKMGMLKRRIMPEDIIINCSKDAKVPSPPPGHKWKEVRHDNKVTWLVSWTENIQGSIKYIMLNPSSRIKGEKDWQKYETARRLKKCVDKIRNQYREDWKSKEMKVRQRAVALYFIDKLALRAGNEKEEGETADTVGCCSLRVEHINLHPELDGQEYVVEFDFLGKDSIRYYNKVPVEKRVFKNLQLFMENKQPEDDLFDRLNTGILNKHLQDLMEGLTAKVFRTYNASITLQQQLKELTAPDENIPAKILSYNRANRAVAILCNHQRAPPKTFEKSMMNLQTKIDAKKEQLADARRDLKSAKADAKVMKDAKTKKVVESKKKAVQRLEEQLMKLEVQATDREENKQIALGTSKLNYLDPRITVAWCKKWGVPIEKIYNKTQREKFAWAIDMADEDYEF
Method in brief: (§3)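 Relaxation of 100 ng supercoiled pBR322 by 0.4 units recombinant human topo I, with or without compound (20 mM DMSO stocks), at 37 °C for 30 min. Buffer: 10 mM Tris-HCl pH 7.9, 150 mM NaCl, 0.1% BSA, 1 mM spermidine, 5% glycerol. Run on 1% agarose gel in TAE at 15 V for 7 h, stained with ethidium bromide, bands quantified under UV to give inhibition ratio.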

[3] = molecular target: DNA topoisomerase 2-alpha (Homo sapiens) (UniProt P11388); assay: Inhibition of human recombinant DNA topoisomerase 2alpha -mediated pBR322 DNA relaxation at 20 uM by gel electrophoresis; method in brief: as §2
[4] = molecular target: T1, DNA topoisomerase 1 (Homo sapiens); assay: Inhibition of human recombinant topoisomerase 1-mediated pBR322 DNA relaxation at 100 uM by gel electrophoresis; method in brief: as §3
Nucleic Acid = assay: Induction of DNA cross linking in linearized pBR322 at 100 uM by alkaline gel electrophoresis; assay type: nucleic-acid assay; conditions: Escherichia coli
Method in brief: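 pBR322 was linearized with EcoRI and ethanol-precipitated, then incubated with compound for 2 h at room temperature in 10 mM Tris–HCl, 1 mM EDTA, pH 8.0. Samples ran on a denaturing 1.2% alkaline agarose gel in 50 mM NaOH, 1 mM EDTA. The gel was neutralized 1 h in 100 mM Tris, 150 mM NaCl, pH 7.6, alongside a HindIII marker.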

Chain of DNA topoisomerase 2-alpha (Homo sapiens) (P11388 whole entry): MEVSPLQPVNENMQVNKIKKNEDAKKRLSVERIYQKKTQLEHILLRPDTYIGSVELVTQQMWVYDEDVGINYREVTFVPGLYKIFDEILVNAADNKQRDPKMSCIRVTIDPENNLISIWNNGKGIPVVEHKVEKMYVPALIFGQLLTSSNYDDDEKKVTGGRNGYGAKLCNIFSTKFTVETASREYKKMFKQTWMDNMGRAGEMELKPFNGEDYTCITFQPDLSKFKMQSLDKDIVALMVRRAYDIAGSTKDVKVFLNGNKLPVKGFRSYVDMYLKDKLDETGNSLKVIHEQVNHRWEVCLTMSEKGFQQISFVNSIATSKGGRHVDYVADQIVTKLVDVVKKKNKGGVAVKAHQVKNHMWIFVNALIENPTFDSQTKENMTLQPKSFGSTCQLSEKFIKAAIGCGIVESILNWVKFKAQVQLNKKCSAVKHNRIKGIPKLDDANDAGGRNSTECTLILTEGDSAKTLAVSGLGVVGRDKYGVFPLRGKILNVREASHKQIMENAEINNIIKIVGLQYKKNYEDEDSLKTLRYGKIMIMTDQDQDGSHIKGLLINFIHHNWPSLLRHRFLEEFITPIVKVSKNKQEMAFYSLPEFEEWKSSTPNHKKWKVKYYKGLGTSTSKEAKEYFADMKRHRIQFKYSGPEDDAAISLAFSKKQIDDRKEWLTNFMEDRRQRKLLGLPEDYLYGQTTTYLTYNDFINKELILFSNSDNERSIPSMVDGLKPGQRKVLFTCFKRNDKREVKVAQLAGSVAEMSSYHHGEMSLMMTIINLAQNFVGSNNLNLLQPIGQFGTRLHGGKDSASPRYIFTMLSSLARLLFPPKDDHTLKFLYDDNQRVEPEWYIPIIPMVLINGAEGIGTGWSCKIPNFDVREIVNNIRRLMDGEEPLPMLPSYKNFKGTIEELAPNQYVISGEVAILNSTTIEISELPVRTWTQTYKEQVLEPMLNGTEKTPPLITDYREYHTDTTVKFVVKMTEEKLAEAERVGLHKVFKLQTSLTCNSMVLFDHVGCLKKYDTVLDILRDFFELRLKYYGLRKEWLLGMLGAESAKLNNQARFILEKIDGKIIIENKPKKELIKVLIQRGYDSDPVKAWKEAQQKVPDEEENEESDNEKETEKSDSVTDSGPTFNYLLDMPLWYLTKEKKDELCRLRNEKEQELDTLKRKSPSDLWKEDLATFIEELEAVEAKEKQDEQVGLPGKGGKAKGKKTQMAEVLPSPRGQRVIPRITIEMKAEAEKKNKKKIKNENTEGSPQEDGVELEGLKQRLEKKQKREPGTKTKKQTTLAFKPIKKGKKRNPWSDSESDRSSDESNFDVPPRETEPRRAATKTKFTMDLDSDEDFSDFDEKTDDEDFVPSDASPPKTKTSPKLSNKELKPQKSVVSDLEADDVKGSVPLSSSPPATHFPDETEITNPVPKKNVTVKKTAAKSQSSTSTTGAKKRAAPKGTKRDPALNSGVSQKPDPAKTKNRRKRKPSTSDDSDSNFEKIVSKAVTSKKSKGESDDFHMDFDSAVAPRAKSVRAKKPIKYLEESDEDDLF

| Activity (Nucleic Acid) | Compound | IC50 (DU-145) | IC50 (MDA-MB-231) | IC50 (HT-29) | IC50 (HL-60) | IC50 (HeLa) | inhibition [1] | inhibition [2] | inhibition [3] | inhibition [4] |
| --- | --- | --- | --- | --- | --- | --- | --- | --- | --- | --- |
| – | COc1cccc2c1C(=O)c1c(O)c3c(c(O)c1C2=O)C[C@@](O)(C(=O)CO)C[C@@H]3O[C@H]1C[C@H](N)[C@H](O)[C@H](C)O1 [DOXORUBICIN HYDROCHLORIDE] | 1.19 µM | 3.15 µM | 0.95 µM | 0.94 µM | 0.71 µM | – | – | – | – |
| – | O=c1c2ccc3ccccc3c2oc2cc(OCC3CS3)cc(O)c12 (stereo unspecified) | 10.8 µM | > 50 µM | > 50 µM | 22.6 µM | > 50 µM | 13.9% | 2.5% | -0% | 15.6% |
| Active | O=c1c2cc3ccccc3cc2oc2cc(OCC3CO3)cc(OCC3CO3)c12 (stereo unspecified) | 3.01 µM | 1.64 µM | 0.6 µM | 5.13 µM | 2.19 µM | 60.1% | 8.8% | 8.9% | 12.3% |
| inactive | O=c1c2c(OCC3CO3)cc(OCC3CO3)cc2oc2ccc3ccccc3c12 (stereo unspecified) | 3.44 µM | > 50 µM | 7.38 µM | 6.47 µM | 10.2 µM | 1% | -0% | -0% | 18% |
| – | CC[C@@]1(O)C(=O)OCc2c1cc1n(c2=O)Cc2cc3ccccc3nc2-1 [CAMPTOTHECIN] | 3.57 µM | 0.92 µM | 0.85 µM | 0.065 µM | 0.86 µM | – | – | – | – |
| – | O=c1c2ccc3ccccc3c2oc2cc(OCC3CO3)cc(O)c12 (stereo unspecified) | 2.56 µM | 0.73 µM | 18.9 µM | 3.67 µM | > 50 µM | 9% | 10.6% | 5.5% | 1.7% |
| – | O=c1c2ccc3ccccc3c2oc2cc(OCC3CS3)cc(OCC3CS3)c12 (stereo unspecified) | 5.66 µM | > 50 µM | > 50 µM | 37 µM | 25.6 µM | 71.9% | 56.5% | 72.7% | 79% |
| – | O=c1c2cc3ccccc3cc2oc2cc(OCC3CO3)cc(O)c12 (stereo unspecified) | 36.2 µM | 15.1 µM | 2.34 µM | 9.4 µM | > 100 µM | -0% | 2.6% | -0% | 13.7% |
| – | O=c1c2cc3ccccc3cc2oc2cc(OCC3CS3)cc(OCC3CS3)c12 (stereo unspecified) | 19.4 µM | 5.16 µM | 1.66 µM | 5.13 µM | 8.01 µM | 1.9% | -0% | 13.5% | 4.3% |
| Active | O=c1c2ccc3ccccc3c2oc2cc(OCC3CO3)cc(OCC3CO3)c12 (stereo unspecified) | 1.29 µM | 7.43 µM | 8.2 µM | 5.4 µM | 24.2 µM | 5.7% | -0% | 0.1% | 11.9% |
| – | O=c1c2cc3ccccc3cc2oc2cc(OCC3CS3)cc(O)c12 (stereo unspecified) | 1.55 µM | 14.8 µM | 5.4 µM | 2.48 µM | 8.52 µM | -0% | -0% | 7.2% | 0.5% |
| – | O=c1c2c(OCC3CS3)cc(OCC3CS3)cc2oc2ccc3ccccc3c12 (stereo unspecified) | 1.32 µM | 18.9 µM | 0.75 µM | 1.85 µM | 24.9 µM | 4.4% | -0% | 8.4% | -0% |
| – | COc1cc([C@@H]2c3cc4c(cc3[C@@H](O[C@@H]3O[C@@H]5CO[C@@H](C)O[C@H]5[C@H](O)[C@H]3O)[C@H]3COC(=O)[C@H]23)OCO4)cc(OC)c1O [ETOPOSIDE] | 1.63 µM | 2.87 µM | 1.42 µM | 0.97 µM | 0.47 µM | – | – | – | – |
| – | O=c1c2c(O)cc(OCC3CO3)cc2oc2ccc3ccccc3c12 (stereo unspecified) | 1.4 µM | > 50 µM | 0.96 µM | 2.31 µM | > 100 µM | 3.7% | 9.7% | -0% | -0% |
| – | O=c1c2c(O)cc(OCC3CS3)cc2oc2ccc3ccccc3c12 (stereo unspecified) | 8.76 µM | 29.1 µM | 3.58 µM | 3.48 µM | > 100 µM | 5.3% | 2.4% | -0% | -0% |
